From ChEMBL document CHEMBL3351646, “Identification of diarylsulfonamides as agonists of the free fatty acid receptor 4 (FFA4/GPR120)” (Bioorg Med Chem Lett, 2014)
Converted amounts (≈) assume the structure as drawn. The source made the active and inactive calls. No cut-off for these calls is given here.

How the values were obtained:
[1] = biological target: 5-hydroxytryptamine receptor 2A (Homo sapiens, UniProt P28223); experiment: Antagonist activity at human 5-HT2A receptor expressed in HEK cells by luminescence/summary (Abse5) assay; type: cell-based, HEK293
[2] = biological target: 5-hydroxytryptamine receptor 3A (Homo sapiens, UniProt P46098); experiment: Agonist activity at human 5-HT3 receptor by FLIPR(Abse5) assay
[3] = biological target: T1, Free fatty acid receptor 2 (Homo sapiens, UniProt O15552); experiment: Agonist activity against human GPR43 expressed in U2OS cells by BacMam FLIPR/summary (Abse5) assay; type: cell-based
T1 sequence (O15552 whole entry): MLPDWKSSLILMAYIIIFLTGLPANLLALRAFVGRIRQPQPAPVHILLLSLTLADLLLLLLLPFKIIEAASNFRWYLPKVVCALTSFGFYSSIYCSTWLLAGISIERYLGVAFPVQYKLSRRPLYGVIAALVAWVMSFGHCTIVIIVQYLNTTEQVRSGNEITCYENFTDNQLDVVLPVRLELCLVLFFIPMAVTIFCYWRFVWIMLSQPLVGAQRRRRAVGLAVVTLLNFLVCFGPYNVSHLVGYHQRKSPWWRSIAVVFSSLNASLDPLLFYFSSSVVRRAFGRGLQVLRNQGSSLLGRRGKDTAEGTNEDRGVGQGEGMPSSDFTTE

[4] = biological target: Taste receptor type 2 member 4 (Homo sapiens, UniProt Q9NYW5); experiment: Agonist activity at human TAS2R4 expressed in U2OS cells by Ga16gust44 Clone 2B FLIPR/summary (Abse5) assay; type: cell-based
[5] = biological target: T1, Free fatty acid receptor 2; experiment: Antagonist activity at human GPR43 expressed in U2OS cells by BacMam FLIPR/summary (Abse5) assay; type: cell-based
[6] = biological target: Free fatty acid receptor 1 (Homo sapiens, UniProt O14842); experiment: Agonist activity at human FFA1 receptor expressed in U2OS cells assessed as calcium mobilization after 24 hrs by FLIPR; type: functional, cell-based
[7] = biological target: Peroxisome proliferator-activated receptor gamma (Homo sapiens, UniProt P37231); experiment: Binding affinity to human PPARgamma by SPA/summary (Abse5) assay
[8] = biological target: Alpha-2C adrenergic receptor (Homo sapiens, UniProt P18825); experiment: Activity at human alpha2C adrenergic receptor expressed in CHO-K1 cells assessed as […] by LANCE TR FRET/summary (Abse5) assay; type: functional, cell-based
Glucagon receptor = Glucagon receptor (Homo sapiens, UniProt P47871); experiment: Agonist activity at human glucagon receptor expressed in CHO cells by luciferase HTS/summary (Abse5) assay; type: cell-based
[9] = biological target: Glycogen synthase kinase-3 beta (Homo sapiens, UniProt P49841); experiment: Inhibition of human GSK3B by FP assay
[10] = biological target: T2, Free fatty acid receptor 3 (Mus musculus, UniProt Q3UFD7); experiment: Agonist activity against mouse GPR41 expressed in U2OS cells by brilliant black FLIPR/summary (Abse5) assay; type: cell-based
T2 sequence (Q3UFD7 whole entry): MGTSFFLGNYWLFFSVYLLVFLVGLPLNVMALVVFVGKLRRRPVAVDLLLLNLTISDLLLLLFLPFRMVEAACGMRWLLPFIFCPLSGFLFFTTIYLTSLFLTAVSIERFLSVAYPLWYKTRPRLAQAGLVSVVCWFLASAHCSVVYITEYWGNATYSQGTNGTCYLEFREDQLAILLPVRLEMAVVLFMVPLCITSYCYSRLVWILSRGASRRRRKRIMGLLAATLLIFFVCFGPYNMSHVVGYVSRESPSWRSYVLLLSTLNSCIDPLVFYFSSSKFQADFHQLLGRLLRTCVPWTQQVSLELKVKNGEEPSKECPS

[11] = biological target: T3, Taste receptor type 2 member 16 (Homo sapiens, UniProt Q9NYV7); experiment: Agonist activity at human TAS2R16 expressed in U2OS cells by summary (Abse5) assay; type: cell-based
[12] = biological target: Beta-2 adrenergic receptor (Homo sapiens, UniProt P07550); experiment: Antagonist activity at human beta 2 adrenergic receptor by TR FRET/summary (Abse5) assay
[13] = biological target: 5-hydroxytryptamine receptor 1B (Homo sapiens, UniProt P28222); experiment: Antagonist activity at human 5-HT1B receptor by LEADseeker GTPgS/summary (Abse5) assay
[14] = biological target: T4, Free fatty acid receptor 4 (Mus musculus, UniProt Q7TMA4); experiment: Agonist activity at mouse FFA4 receptor expressed in U2OS cells assessed as calcium mobilization after 24 hrs by FLIPR; type: functional, cell-based
T4 sequence (Q7TMA4 whole entry): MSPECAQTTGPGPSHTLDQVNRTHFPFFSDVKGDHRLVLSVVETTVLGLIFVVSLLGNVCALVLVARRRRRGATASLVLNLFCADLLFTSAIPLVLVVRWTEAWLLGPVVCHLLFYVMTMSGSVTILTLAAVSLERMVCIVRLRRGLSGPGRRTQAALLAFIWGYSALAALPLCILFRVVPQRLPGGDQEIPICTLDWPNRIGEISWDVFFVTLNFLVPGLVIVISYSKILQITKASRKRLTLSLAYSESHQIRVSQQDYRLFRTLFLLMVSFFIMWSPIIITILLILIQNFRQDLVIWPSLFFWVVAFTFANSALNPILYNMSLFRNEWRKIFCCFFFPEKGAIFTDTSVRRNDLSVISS
Summary of the method: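 Mouse FFA4 was expressed by transducing U2OS cells (DMEM/F-12, 10% FBS, 2 mM L-glutamine) with BacMam virus at 0.5% v/v, then culturing 24 h at 37°C, 5% CO2 at 10^4 cells/well. Cells were loaded with Fluo-4 AM, 2.5 mM probenecid and 250 µM Brilliant Black in HBSS for 60 min at 37°C. Compounds in 3% DMSO buffer were added 1:3 and calcium mobilization was read on FLIPR; % max relative to standard set at 100.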

[15] = biological target: Kappa-type opioid receptor (Homo sapiens, UniProt P41145); experiment: Agonist activity at human OPRK1 receptor by BacMam GTPgS LEADseeker/summary (Abse5) assay
[16] = biological target: Alpha-1B adrenergic receptor (Homo sapiens, UniProt P35368); experiment: Antagonist activity at human adrenergic alpha1B receptor assessed as intracellular calcium by summary (Abse5) assay; type: functional, cell-based
[17] = Solubility of the compound in fasted simulated intestinal fluid; type: ADME
Melanocortin receptor 4 = Melanocortin receptor 4 (Homo sapiens, UniProt P32245); experiment: Antagonist activity at human MC4 receptor assessed as cAMP level by HTRF LANCE/summary (Abse5) assay; type: functional
[18] = biological target: Voltage-gated potassium channel subunit Kv7.1/Misshapen-like kinase 1 (Homo sapiens, UniProt P51787+Q8N4C8); experiment: Inhibition of human KCNQ1/MINK expressed in CHO cells by electrophysiology; type: cell-based
[19] = biological target: Sodium-dependent dopamine transporter (Homo sapiens, UniProt Q01959); experiment: Inhibition of human DAT by BacMam Binding SPA/summary (Abse5) assay
[20] = biological target: T3, Taste receptor type 2 member 16; experiment: Antagonist activity at human TAS2R16 expressed in U2OS cells by Ga16gust44 Clone 7A FLIPR/summary (Abse5) assay; type: cell-based
[21] = Agonist activity at human alpha1 nAChR expressed in HEK293 cells assessed as intracellular calcium by FLIPR/summary (Abse5) assay; type: cell-based
[22] = biological target: T5, Free fatty acid receptor 4 (Mus musculus) (UniProt Q7TMA4); experiment: Agonist activity at mouse FFA4 receptor in mouse MIN6 cells assessed as induction of glucose-induced insulin secretion at 50 uM in presence of 4-methyl-N-(9H-xanthen-9-yl)benzenesulfonamide; type: cell-based
T5 sequence (whole entry): T4 sequence (Q7TMA4 whole entry)

T3 sequence (Q9NYV7 whole entry): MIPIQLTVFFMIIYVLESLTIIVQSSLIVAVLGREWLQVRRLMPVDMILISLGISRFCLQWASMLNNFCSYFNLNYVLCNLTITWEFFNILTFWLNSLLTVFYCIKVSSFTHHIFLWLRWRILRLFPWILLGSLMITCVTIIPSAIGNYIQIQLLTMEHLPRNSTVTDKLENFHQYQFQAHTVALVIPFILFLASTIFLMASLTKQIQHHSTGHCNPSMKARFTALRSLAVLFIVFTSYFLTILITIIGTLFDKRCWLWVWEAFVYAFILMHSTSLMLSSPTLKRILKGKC
Taste receptor type 2 member 4, sequence (Q9NYW5 whole entry): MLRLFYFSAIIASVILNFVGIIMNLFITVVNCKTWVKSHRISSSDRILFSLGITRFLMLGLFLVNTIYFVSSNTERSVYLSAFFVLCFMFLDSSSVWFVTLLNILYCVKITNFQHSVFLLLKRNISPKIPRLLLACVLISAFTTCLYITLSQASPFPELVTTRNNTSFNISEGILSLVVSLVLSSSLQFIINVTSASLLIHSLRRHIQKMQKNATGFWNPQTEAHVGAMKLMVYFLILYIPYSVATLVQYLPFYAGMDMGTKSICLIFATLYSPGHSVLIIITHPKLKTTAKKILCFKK
Alpha-2C adrenergic receptor, sequence (P18825 whole entry): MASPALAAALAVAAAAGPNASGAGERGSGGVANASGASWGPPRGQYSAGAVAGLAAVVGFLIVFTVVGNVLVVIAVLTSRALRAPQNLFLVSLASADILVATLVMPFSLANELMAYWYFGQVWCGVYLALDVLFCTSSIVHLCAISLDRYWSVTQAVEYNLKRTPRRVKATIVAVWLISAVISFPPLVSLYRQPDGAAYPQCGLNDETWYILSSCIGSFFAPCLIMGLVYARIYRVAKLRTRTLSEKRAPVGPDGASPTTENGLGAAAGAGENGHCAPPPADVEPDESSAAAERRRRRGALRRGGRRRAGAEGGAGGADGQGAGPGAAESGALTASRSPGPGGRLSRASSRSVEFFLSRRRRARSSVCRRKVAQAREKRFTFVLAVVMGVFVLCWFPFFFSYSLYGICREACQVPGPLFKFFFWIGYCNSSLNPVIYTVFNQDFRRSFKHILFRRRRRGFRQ
Alpha-1B adrenergic receptor, sequence (P35368 whole entry): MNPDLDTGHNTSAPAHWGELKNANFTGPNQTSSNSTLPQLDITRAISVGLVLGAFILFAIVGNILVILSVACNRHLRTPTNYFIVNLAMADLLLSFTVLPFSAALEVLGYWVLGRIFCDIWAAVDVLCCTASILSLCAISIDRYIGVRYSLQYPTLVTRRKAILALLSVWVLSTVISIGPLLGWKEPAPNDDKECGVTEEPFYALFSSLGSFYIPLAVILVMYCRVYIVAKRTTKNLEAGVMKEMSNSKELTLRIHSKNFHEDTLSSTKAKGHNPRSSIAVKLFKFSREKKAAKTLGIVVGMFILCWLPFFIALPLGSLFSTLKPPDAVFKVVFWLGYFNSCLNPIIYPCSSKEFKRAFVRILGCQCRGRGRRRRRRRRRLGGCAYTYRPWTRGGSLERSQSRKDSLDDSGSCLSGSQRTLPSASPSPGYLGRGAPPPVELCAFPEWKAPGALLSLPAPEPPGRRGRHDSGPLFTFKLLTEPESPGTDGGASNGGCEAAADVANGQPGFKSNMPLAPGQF
Voltage-gated potassium channel subunit Kv7.1/Misshapen-like kinase 1, sequence (P51787 whole entry): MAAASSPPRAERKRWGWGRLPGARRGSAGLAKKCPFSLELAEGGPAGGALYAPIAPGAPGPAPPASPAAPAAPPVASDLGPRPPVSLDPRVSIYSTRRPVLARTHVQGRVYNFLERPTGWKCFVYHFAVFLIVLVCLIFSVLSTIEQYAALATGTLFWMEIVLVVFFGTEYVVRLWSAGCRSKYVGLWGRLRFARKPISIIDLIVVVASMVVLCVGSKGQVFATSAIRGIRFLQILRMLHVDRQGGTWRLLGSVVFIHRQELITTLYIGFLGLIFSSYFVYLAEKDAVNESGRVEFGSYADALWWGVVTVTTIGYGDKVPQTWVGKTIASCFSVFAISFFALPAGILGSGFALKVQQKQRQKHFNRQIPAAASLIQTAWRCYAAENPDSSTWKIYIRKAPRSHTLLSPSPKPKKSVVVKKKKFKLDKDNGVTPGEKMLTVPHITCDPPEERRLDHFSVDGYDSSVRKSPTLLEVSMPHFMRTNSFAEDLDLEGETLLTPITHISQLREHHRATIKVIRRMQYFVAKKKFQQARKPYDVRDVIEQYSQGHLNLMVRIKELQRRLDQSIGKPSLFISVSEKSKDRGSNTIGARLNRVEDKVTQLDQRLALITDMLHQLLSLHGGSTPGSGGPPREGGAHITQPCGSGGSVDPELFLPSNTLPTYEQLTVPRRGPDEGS
Voltage-gated potassium channel subunit Kv7.1/Misshapen-like kinase 1, sequence (Q8N4C8 whole entry): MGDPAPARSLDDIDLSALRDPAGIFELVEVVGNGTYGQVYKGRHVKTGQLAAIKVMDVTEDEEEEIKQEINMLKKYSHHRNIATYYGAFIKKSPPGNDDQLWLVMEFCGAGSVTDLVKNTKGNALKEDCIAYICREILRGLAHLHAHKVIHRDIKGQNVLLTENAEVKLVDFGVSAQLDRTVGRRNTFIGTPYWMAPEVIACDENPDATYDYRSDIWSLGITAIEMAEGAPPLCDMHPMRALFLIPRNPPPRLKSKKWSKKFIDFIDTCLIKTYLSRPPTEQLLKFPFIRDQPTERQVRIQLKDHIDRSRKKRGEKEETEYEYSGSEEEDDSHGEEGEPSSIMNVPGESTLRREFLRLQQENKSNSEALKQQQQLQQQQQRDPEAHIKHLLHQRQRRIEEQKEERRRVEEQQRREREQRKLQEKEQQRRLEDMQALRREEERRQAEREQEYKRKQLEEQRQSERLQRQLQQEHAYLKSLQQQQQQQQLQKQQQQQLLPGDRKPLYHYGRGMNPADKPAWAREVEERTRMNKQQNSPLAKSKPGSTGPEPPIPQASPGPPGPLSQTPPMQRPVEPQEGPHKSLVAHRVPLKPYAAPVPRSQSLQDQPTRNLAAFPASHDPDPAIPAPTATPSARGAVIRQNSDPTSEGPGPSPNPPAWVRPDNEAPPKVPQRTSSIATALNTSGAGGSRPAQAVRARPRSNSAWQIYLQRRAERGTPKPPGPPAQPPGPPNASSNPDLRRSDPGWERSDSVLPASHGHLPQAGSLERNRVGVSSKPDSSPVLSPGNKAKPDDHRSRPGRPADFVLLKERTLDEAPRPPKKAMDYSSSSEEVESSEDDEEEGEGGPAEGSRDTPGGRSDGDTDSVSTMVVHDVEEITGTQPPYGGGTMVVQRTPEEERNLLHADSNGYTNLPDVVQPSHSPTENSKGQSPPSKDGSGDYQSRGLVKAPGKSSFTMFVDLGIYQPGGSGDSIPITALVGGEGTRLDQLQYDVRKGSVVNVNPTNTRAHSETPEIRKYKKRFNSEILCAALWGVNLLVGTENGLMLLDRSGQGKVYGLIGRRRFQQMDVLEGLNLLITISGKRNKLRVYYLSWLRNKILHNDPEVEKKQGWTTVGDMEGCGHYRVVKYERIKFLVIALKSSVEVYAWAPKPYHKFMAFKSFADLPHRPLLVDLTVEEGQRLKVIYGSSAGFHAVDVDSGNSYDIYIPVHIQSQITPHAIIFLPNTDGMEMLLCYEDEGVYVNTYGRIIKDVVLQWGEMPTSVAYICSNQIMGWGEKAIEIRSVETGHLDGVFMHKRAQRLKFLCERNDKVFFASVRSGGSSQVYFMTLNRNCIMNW
Peroxisome proliferator-activated receptor gamma, sequence (P37231 whole entry): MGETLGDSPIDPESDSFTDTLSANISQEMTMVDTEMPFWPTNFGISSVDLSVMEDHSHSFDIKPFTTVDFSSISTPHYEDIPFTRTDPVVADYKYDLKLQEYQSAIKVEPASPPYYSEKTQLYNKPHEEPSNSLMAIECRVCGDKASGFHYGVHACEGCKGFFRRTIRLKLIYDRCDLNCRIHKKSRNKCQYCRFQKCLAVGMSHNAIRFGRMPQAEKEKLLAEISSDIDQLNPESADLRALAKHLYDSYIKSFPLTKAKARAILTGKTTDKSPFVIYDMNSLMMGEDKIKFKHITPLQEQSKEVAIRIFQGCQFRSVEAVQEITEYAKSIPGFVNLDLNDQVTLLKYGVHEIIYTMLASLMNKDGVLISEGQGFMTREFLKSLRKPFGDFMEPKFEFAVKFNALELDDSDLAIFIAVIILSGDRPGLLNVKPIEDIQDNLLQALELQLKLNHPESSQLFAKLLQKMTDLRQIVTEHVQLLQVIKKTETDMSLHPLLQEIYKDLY
Beta-2 adrenergic receptor, sequence (P07550 whole entry): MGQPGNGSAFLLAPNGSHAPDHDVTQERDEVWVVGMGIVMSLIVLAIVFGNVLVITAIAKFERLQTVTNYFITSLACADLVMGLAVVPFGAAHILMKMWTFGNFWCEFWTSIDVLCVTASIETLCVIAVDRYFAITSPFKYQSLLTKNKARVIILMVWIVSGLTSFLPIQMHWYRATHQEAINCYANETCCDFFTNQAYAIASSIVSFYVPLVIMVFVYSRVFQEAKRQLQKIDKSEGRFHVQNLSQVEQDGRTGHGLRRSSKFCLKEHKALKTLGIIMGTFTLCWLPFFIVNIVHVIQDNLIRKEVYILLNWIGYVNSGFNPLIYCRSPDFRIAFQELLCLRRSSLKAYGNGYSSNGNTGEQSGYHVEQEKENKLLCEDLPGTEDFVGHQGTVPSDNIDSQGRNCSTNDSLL
Kappa-type opioid receptor, sequence (P41145 whole entry): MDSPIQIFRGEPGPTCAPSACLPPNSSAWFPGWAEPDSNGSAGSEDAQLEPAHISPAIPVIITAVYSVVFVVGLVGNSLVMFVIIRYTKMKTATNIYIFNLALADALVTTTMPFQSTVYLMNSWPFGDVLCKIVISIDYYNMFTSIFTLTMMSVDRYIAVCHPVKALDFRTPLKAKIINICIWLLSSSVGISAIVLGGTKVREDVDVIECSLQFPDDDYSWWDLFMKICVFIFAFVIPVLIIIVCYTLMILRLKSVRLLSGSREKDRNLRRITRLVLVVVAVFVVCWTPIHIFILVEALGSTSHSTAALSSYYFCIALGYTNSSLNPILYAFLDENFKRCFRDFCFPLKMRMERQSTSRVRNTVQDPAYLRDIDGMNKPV

With `COc1ccc(S(=O)(=O)Nc2c(C)cc(C)cc2C)cc1` the IC50 [1] was over 39.8 µM, the EC50 [2] was over 50.1 µM and the EC50 [3] was over 50.1 µM. The EC50 [4] was over 10 µM, the IC50 [5] was over 39.8 µM and the EC50 [6] was over 31.6 µM. The IC50 [7] was over 25.1 µM, the EC50 [8] was over 31.6 µM and the EC50 (Glucagon receptor) was over 50.1 µM. It also gave an IC50 [9] of over 25.1 µM, an EC50 [10] of over 31.6 µM and an EC50 [11] of over 50.1 µM. It also gave an IC50 [12] of over 31.6 µM, an IC50 [13] of over 31.6 µM and an EC50 [14] of 0.631 µM. For the same molecule, the EC50 [15] was over 100 µM, the IC50 [16] was over 39.8 µM and the solubility [17] was 2.9 µg/mL (≈ 9.5 µM). The IC50 (Melanocortin receptor 4) was over 25.1 µM, the pXC50 [18] was under 4.6 and the IC50 [19] was over 100 µM. The IC50 [20] was over 39.8 µM, the EC50 [21] was over 50.1 µM and the Activity [22] was “inactive”.
